By IC50 is commonly meant the concentration that gives 50% inhibition.

This assay relates to RAN translation of r(G4C2)^exp. Kind of assay: RAN translation assay in HEK293T cells co-transfected with. The conditions noted are these: read-out: IC50 for inhibition of RAN translation, approximate values. The format is cell-based. In a few lines:
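HEK293T cells in DMEM/10% FBS at ~80% confluency were co-transfected with (G4C2)66-no ATG-GFP and an mCherry control plasmid, reseeded, and dosed 2 h later. After 24 h with compound, cells were lysed in 100 mM potassium phosphate pH 7.8 with 0.2% Triton X-100. GFP (ex 485/20, em 528/20) and mCherry (ex 530/25, em 590/35) were read, and the untransfected-cell-background-corrected GFP/mCherry ratio was used.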

In the case of `Cc1c2ccnc(C(=O)NCCN(C)C)c2cc2c3cc(O)ccc3n(C)c12` [Compound 2], the IC50 was roughly 300 nM.
